{"source": "ChEMBL document CHEMBL4229344", "about": "(Eur J Med Chem, 2018)", "key": {"[1]": {"system": "Epidermal growth factor receptor (Homo sapiens), P00533 [UNDEFINED MUTATION]", "sequence (P00533 whole entry, looked up, stated change not applied)": "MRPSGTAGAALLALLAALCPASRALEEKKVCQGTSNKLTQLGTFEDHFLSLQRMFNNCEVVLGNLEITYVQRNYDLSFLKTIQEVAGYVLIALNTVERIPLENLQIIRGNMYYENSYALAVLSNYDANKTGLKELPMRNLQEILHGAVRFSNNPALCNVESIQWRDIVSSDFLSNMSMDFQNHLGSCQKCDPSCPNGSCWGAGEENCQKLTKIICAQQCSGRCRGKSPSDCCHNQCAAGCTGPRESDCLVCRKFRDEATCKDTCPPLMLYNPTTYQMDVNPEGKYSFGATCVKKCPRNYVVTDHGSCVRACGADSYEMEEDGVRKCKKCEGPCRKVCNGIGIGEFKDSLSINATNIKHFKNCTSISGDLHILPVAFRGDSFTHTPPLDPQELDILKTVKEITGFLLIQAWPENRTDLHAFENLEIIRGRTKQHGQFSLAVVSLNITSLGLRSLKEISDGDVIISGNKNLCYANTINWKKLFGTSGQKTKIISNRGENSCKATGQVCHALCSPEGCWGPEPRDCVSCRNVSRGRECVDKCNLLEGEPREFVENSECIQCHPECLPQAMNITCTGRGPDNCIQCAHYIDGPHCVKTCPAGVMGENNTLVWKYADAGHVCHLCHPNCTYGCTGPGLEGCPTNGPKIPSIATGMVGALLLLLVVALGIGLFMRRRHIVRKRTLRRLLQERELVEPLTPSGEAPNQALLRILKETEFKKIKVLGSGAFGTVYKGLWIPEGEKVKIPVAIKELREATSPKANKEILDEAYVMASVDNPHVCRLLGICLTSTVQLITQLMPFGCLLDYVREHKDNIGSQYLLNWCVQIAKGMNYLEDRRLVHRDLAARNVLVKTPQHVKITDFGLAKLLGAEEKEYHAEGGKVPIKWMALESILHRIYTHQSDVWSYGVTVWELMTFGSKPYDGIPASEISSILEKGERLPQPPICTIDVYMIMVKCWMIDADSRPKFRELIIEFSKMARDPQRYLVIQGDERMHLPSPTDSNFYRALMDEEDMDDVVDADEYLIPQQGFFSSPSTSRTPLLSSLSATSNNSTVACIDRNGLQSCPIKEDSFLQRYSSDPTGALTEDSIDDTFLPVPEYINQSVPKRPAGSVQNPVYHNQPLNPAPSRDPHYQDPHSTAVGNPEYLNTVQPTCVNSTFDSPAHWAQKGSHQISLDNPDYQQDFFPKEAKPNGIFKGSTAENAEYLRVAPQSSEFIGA", "experiment": "Binding affinity to human partial length EGFR L747-S752del/P753S mutant expressed in bacterial expression system assessed as residual binding level at 1 uM by Kinomescan method relative to control", "how_it_was_run": "(§1)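 Kinome-wide single-concentration binding screen (KINOMEscan) at 1 μM against a panel of 468 purified kinases and mutants. Read-out is relative binding of each kinase compared with control. Selectivity across the panel was summarised as an S(10) score.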"}, "[2]": {"target": "Serine/threonine-protein kinase D2 (Homo sapiens) (UniProt Q9BZL6)", "experiment": "Binding affinity to wild-type human partial length PRKD2 (A519 to E838 residues) expressed in bacterial expression system assessed as residual binding level at 1 uM by Kinomescan method relative to control"}, "[3]": {"target": "Mitogen-activated protein kinase kinase kinase 1 (Homo sapiens) (UniProt Q13233)", "experiment": "Binding affinity to wild-type human partial length MAP3K1 (L1202 to W1512 residues) expressed in mammalian expression system assessed as residual binding level at 1 uM by Kinomescan method relative to control"}, "[4]": {"target": "Tyrosine-protein kinase ABL1 (Homo sapiens, UniProt P00519)", "sequence (P00519 whole entry, the tested form may be a part)": "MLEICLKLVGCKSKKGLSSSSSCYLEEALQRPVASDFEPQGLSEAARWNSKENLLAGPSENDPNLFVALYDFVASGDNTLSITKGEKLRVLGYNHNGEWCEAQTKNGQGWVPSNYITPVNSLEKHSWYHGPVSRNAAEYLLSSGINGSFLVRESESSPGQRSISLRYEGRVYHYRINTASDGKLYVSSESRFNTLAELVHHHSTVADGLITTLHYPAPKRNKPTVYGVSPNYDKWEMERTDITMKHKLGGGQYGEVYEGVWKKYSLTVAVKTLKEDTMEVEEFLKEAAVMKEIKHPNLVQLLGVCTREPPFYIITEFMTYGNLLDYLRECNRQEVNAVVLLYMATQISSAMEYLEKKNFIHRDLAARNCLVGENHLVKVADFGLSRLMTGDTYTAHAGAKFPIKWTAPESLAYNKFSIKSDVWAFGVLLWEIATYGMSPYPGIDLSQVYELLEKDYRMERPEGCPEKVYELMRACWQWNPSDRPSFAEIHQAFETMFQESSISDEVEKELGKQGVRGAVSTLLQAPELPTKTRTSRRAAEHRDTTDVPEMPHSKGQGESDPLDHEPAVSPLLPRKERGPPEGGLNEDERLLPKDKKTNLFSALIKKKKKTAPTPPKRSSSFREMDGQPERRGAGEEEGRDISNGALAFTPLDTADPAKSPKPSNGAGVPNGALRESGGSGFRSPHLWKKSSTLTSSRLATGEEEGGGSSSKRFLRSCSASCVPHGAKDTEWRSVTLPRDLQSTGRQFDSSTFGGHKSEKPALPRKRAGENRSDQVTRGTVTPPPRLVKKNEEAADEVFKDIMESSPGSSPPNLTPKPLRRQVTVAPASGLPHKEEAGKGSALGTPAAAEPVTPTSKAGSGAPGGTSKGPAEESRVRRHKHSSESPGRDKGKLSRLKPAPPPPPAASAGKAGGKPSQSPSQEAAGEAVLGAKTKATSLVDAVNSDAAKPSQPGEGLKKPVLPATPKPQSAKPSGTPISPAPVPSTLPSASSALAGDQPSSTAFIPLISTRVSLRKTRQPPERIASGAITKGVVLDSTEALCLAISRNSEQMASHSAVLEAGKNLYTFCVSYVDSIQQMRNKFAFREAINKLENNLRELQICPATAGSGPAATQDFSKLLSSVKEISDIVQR", "experiment": "Binding affinity to wild-type human phosphorylated ABL1 (S229 to K512 residues) expressed in mammalian expression system assessed as residual binding level at 1 uM by Kinomescan method relative to control"}, "[5]": {"target": "Transient receptor potential cation channel subfamily M member 6 (Homo sapiens) (UniProt Q9BX84)", "experiment": "Binding affinity to wild-type human partial length TRPM6 (Q1723 to I1998 residues) expressed in mammalian expression system assessed as residual binding level at 1 uM by Kinomescan method relative to control"}, "[6]": {"target": "Dual specificity mitogen-activated protein kinase kinase 2 (Homo sapiens) (UniProt P36507)", "experiment": "Binding affinity to wild-type human full length MEK2 (M1 to V400 residues) expressed in mammalian expression system assessed as residual binding level at 1 uM by Kinomescan method relative to control", "how_it_was_run": "(§2)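 Single-concentration KINOMEscan (DiscoverX) binding screen at 1 μM against a panel of 468 purified kinases and mutants. The read-out is binding relative to control.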"}, "[7]": {"system": "EOL1", "experiment": "Antitumor activity against human EOL-1 cells xenografted in nu/nu mouse assessed as tumor growth inhibition at 25 to 100 mg/kg/day, ip", "assay_type": "functional, organism-based", "how_it_was_run": "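Female nu/nu mice, six weeks old; 5 million EOL-1 cells in PBS mixed 1:1 with Matrigel, injected subcutaneously in the right flank. Dosing began once tumors reached 200–400 mm3, with randomization into groups of 6. Daily IP dosing at 25.0, 50.0 or 100 mg/kg/d in 0.5% methocellulose/0.4% Tween80 in water, or vehicle alone, for 14 days. Tumor volume = (W2×L)/2, measured daily. Final tumor weights were also recorded.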"}, "[8]": {"target": "Ephrin type-A receptor 4 (Homo sapiens) (UniProt P54764)", "sequence (P54764 whole entry, the tested form may be a part)": "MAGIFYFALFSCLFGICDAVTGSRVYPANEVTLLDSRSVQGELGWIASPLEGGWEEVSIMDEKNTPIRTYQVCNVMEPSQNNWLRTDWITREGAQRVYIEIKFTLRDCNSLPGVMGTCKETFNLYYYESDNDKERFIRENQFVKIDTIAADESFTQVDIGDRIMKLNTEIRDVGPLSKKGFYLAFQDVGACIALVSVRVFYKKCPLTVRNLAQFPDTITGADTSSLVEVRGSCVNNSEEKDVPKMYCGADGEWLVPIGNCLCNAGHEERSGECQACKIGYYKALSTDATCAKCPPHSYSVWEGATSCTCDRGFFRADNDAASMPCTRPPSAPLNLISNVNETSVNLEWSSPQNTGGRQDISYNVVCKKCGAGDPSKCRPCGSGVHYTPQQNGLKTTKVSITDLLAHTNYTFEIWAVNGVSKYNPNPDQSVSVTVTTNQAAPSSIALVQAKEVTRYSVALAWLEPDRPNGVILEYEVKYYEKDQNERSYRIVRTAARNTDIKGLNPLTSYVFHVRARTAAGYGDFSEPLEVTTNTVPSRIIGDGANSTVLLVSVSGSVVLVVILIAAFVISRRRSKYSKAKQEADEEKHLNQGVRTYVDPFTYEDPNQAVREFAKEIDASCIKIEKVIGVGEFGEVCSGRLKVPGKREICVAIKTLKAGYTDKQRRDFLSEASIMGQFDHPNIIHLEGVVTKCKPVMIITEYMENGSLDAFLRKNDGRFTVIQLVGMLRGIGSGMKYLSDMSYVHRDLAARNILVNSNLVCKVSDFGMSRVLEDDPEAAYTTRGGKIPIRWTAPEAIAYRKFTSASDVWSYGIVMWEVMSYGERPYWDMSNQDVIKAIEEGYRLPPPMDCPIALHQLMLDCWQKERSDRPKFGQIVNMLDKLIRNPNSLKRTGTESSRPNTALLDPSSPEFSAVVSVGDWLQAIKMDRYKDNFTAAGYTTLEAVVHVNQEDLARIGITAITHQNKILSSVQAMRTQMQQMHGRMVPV", "experiment": "Binding affinity to wild-type human partial length EPHA4 (T601 to R897 residues) expressed in bacterial expression system assessed as residual binding level at 1 uM by Kinomescan method relative to control", "how_it_was_run": "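Kinome-wide competition binding screen against a panel of 468 purified kinases/mutants, with the test compound at a single concentration of 1 μM. Read-out is the relative binding activity of each kinase in the presence of compound.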"}, "[9]": {"target": "Serine/threonine-protein kinase MRCK gamma (Homo sapiens) (UniProt Q6DT37)", "experiment": "Binding affinity to wild-type human partial length DMPK2 (S46 to S408 residues) expressed in bacterial expression system assessed as residual binding level at 1 uM by Kinomescan method relative to control"}, "[10]": {"target": "Mast/stem cell growth factor receptor Kit (Homo sapiens, UniProt P10721)", "sequence (P10721 whole entry)": "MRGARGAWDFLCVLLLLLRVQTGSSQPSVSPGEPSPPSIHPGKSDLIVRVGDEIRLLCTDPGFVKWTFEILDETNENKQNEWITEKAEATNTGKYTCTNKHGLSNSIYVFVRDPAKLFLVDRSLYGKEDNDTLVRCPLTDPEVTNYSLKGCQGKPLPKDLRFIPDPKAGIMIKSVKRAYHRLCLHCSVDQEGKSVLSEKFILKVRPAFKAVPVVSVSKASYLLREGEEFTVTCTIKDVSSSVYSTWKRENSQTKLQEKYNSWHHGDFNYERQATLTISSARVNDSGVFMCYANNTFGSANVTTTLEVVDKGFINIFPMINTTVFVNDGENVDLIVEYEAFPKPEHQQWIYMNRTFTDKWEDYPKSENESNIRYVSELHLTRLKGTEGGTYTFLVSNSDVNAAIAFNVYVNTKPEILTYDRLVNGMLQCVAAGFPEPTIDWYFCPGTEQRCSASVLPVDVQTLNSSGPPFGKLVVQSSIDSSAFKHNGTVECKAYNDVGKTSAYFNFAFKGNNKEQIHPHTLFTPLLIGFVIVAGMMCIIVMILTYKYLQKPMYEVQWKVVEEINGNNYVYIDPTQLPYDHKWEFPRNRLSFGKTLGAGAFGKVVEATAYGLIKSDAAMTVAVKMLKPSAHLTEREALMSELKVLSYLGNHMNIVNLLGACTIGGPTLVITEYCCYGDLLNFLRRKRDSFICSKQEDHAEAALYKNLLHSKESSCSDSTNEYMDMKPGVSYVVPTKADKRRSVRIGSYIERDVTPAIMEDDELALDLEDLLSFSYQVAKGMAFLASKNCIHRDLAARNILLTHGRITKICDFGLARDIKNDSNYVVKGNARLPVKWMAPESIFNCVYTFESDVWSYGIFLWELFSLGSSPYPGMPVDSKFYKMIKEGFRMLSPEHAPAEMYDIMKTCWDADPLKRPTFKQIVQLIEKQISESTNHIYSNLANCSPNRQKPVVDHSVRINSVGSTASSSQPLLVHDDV", "experiment": "Inhibition of c-KIT (unknown origin) using poly(4:1 Glu,Tyr) peptide as substrate preincubated for 1 hr followed by addition of ATP and measured after 30 mins by ADP-Glo bioluminescence assay"}, "[11]": {"target": "Serine/threonine-protein kinase SIK2 (Homo sapiens) (UniProt Q9H0K1)", "experiment": "Binding affinity to wild-type human full length SIK2 (M1 to N926 residues) expressed in bacterial expression system assessed as residual binding level at 1 uM by Kinomescan method relative to control", "how_it_was_run": "(§3)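 KINOMEscan competition binding against 468 purified kinases/mutants, test compound at 1 µM; residual binding relative to control.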"}, "[12]": {"target": "Ribosomal protein S6 kinase alpha-3 (Homo sapiens) (UniProt P51812)", "experiment": "Binding affinity to wild-type human partial length C-terminal RSK2 kinase domain 2 (V402 to S715 residues) expressed in mammalian expression system assessed as residual binding level at 1 uM by Kinomescan method relative to control"}, "[13]": {"system": "Receptor-type tyrosine-protein kinase FLT3 (Homo sapiens), P36888 [D835V]", "experiment": "Binding affinity to human partial length FLT3 D835V mutant (V592 to Y969 residues) expressed in bacterial expression system assessed as residual binding level at 1 uM by Kinomescan method relative to control", "how_it_was_run": "as §1"}, "[14]": {"target": "3-phosphoinositide-dependent protein kinase 1 (Homo sapiens) (UniProt O15530)", "sequence (O15530 whole entry, the tested form may be a part)": "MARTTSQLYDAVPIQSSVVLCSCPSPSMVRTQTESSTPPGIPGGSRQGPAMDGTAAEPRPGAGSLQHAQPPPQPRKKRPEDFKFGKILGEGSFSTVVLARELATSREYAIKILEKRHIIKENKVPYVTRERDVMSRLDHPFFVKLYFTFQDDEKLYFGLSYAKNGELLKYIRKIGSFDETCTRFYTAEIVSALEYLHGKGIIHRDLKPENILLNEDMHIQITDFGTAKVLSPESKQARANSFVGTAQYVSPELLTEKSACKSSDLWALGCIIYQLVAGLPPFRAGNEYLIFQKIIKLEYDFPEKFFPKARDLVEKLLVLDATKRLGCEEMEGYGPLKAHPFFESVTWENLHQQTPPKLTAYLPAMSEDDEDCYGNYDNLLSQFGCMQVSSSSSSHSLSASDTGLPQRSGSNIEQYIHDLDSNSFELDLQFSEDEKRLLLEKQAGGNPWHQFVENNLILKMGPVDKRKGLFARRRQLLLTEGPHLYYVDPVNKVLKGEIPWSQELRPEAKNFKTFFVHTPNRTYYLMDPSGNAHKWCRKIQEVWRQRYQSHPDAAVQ", "experiment": "Binding affinity to wild-type human full length PDPK1 (M1 to Q556 residues) expressed in bacterial expression system assessed as residual binding level at 1 uM by Kinomescan method relative to control", "how_it_was_run": "as §2"}, "[15]": {"experiment": "AUC (0 to t) in Sprague-Dawley rat at 1 mg/kg, iv", "assay_type": "ADME, organism-based", "conditions": "in vivo", "how_it_was_run": "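Male Sprague-Dawley rats (6–8 weeks) fasted overnight, dosed IV or orally; compound dissolved in 5% DMSO/40% PEG400/55% saline (dosing solution 1 mg/mL). Blood (~0.2 mL) from jugular vein into heparin; IV sampling 1 min–8 h, oral 5 min–24 h. Plasma separated by centrifugation at 2–8 °C, stored at −80 °C until analysis.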"}, "[16]": {"target": "Cyclin-dependent kinase 7 (Homo sapiens) (UniProt P50613)", "experiment": "Binding affinity to wild-type human full length CDK7 (M1 to L344 residues) expressed in mammalian expression system assessed as residual binding level at 1 uM by Kinomescan method relative to control", "how_it_was_run": "as §3"}, "[17]": {"system": "Hepatocyte growth factor receptor (Homo sapiens), P08581 [Y1235D]", "experiment": "Binding affinity to human partial length MET Y1235D mutant (D1010 to S1367 residues) expressed in bacterial expression system assessed as residual binding level at 1 uM by Kinomescan method relative to control", "how_it_was_run": "as §1"}, "[18]": {"target": "1-phosphatidylinositol 3-phosphate 5-kinase (Homo sapiens) (UniProt Q9Y2I7)", "experiment": "Binding affinity to wild-type human partial length PIKFYVE (F1512 to C2098 residues) expressed in mammalian expression system assessed as residual binding level at 1 uM by Kinomescan method relative to control", "how_it_was_run": "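KINOMEscan competition binding against a panel of 468 purified kinases/mutants, compound tested at 1 μM; readout is relative binding activity versus control.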"}, "[19]": {"target": "Interferon-induced, double-stranded RNA-activated protein kinase (Homo sapiens) (UniProt P19525)", "experiment": "Binding affinity to wild-type human partial length PRKR (F247 to C551 residues) expressed in bacterial expression system assessed as residual binding level at 1 uM by Kinomescan method relative to control"}, "[20]": {"system": "Rattus norvegicus", "experiment": "Apparent volume of distribution in Sprague-Dawley rat at 10 mg/kg, po", "assay_type": "ADME, organism-based", "conditions": "in vivo"}}}
{"smiles": "Cc1ccc(NC(=O)c2ccc(CN(CCN(C)C)C(=O)c3cccnc3)cc2)cc1Nc1nccc(-c2cccnc2)n1", "values": [{"measurement": "Activity", "setting": "[1]", "result": 96, "unit": "%"}, {"measurement": "Activity", "setting": "[2]", "result": 93, "unit": "%"}, {"measurement": "Activity", "setting": "[3]", "result": 88, "unit": "%"}, {"measurement": "Activity", "setting": "[4]", "result": 73, "unit": "%"}, {"measurement": "Activity", "setting": "[5]", "result": 100, "unit": "%"}, {"measurement": "Activity", "setting": "[6]", "result": 86, "unit": "%"}, {"measurement": "TGI", "setting": "[7]", "result": "Dose-dependent effect"}, {"measurement": "Activity", "setting": "[8]", "result": 94, "unit": "%"}, {"measurement": "Activity", "setting": "[9]", "result": 100, "unit": "%"}, {"measurement": "IC50", "setting": "[10]", "result": "> 10", "unit": "µM"}, {"measurement": "Activity", "setting": "[11]", "result": 87, "unit": "%"}, {"measurement": "Activity", "setting": "[12]", "result": 100, "unit": "%"}, {"measurement": "Activity", "setting": "[13]", "result": 100, "unit": "%"}, {"measurement": "Activity", "setting": "[14]", "result": 100, "unit": "%"}, {"measurement": "AUC(0-t)", "setting": "[15]", "result": 528, "unit": "ng·h/mL"}, {"measurement": "Activity", "setting": "[16]", "result": 91, "unit": "%"}, {"measurement": "Activity", "setting": "[17]", "result": 93, "unit": "%"}, {"measurement": "Activity", "setting": "[18]", "result": 91, "unit": "%"}, {"measurement": "Activity", "setting": "[19]", "result": 100, "unit": "%"}, {"measurement": "Vz", "setting": "[20]", "result": 256.181, "unit": "L/kg"}]}
